Data as given in PMC5665024 (Chemical research in toxicology, 2017).

What was measured:
[1] = target: T1, human DNA polymerase η (pol η) (Homo sapiens, UniProt Q9Y253); experiment: Steady-state primer extension assay, pol η; assay type: biochemical
T1 sequence (Q9Y253 1-713): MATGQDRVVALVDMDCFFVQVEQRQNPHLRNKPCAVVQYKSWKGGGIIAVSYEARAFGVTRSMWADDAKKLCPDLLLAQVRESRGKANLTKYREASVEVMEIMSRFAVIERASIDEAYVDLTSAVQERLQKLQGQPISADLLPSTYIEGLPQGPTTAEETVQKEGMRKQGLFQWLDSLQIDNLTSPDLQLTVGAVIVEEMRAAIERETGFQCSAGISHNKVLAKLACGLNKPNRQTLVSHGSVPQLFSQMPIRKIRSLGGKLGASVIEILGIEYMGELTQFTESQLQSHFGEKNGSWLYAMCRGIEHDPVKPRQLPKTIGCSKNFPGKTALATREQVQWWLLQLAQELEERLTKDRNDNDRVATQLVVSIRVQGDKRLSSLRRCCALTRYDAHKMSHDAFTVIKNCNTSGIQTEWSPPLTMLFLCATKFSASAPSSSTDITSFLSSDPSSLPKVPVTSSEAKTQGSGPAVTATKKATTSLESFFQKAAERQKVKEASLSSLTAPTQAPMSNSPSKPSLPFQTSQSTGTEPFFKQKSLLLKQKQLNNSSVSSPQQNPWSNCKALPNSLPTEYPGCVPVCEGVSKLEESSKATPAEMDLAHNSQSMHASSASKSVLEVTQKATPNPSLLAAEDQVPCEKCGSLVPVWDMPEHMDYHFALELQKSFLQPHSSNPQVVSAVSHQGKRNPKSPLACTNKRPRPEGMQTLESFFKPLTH

[2] = target: T2, pol λ binding to DNA (Homo sapiens, UniProt Q9UGP5); experiment: Polymerase–DNA interaction, electrophoretic mobility shift assay, pol λ; details: for inhibition of DNA binding to polymerase (EMSA): honokiol up to 200 μM, polymerase in excess of DNA
T2 sequence (Q9UGP5 1-575): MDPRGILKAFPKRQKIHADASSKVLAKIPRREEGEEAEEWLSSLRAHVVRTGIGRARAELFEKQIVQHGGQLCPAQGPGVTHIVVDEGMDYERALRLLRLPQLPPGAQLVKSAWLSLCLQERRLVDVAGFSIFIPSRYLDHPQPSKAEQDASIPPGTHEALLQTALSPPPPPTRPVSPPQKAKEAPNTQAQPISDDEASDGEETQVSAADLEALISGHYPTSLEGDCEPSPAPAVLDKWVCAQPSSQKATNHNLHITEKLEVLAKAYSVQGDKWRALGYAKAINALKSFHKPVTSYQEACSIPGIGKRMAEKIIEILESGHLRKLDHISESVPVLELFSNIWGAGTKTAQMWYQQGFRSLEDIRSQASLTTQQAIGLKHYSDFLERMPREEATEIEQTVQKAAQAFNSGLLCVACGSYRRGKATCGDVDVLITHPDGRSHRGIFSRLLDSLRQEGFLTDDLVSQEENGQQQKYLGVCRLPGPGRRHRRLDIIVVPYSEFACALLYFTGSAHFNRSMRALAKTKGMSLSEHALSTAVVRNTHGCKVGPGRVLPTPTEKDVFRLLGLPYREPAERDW

[3] = test system: GM12878 cells; experiment: MTS assay of cell proliferation, GM12878; assay type: cell-based, human; details: Homo sapiens, 24 h, GM12878, 24 h incubation
Outline: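 Lymphoblasts grown in RPMI 1640 with 15% FBS at 37 °C and 5% CO2. Plated at 5 × 10^3 per well, grown 24 h, then exposed 24 or 72 h to test compound alone or with 10 μM lignan inhibitor added. DMSO 0.2% final; vehicle controls. MTS/PMS in PBS pH 7.2 for 4 h at 37 °C; A492; cell-free background. Triplicate; normalized absorbance fitted for IC50 with 95% CI.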

## C=CCc1ccc(O)c(-c2ccc(O)c(CC=C)c2)c1 [HNL, 2-(4-hydroxy-3-prop-2-enyl-phenyl)-4-prop-2-enyl-phenol]
[1]
  IC50: 10 µM
  Ki: 20 µM
[1]; eq 3, factor on Km/Ki, 95% confidence limits
  α: 0.49 (0.12, 0.85)
[1]; eq 3, residual catalysis with HNL bound, 95% confidence limits
  β: 0.03 (–0.10, 0.15)
[1]; steady-state kinetic analysis
  inhibition mechanism versus dCTP: linear mixed-type noncompetitive
[2]
  Ki: > 500 µM
[2]; listed as Honokiol
  inhibition of DNA binding to polymerase (EMSA): does not inhibit DNA binding
[2]; listed as honokiol
  inhibition of DNA binding to polymerase (EMSA): did not inhibit the binding of the DNA to the polymerase
[3]; another study
  EC50: > 100 µM
[3]; one study
  EC50: > 1000 µM
